From article PMC3295204 (Journal of Medicinal Chemistry, 2012)

Experiments:
PC-3 cells = test: Cell viability; assay type: cell-based, human; conditions: PC-3, 50 μM, 24 h
Cell viability [1] = assay type: cell-based; conditions: human, LNCaP cells (androgen-dependent prostate cancer cell line)
Cell viability [2] = assay type: cell-based; conditions: human, PWR-1E cells (normal prostatic epithelia cell line)
Cell viability [3] = assay type: cell-based, human; conditions: human, PC-3 cells (androgen-independent prostate cancer cell line)
[4] = target: T1, progesterone receptor (PR) (Homo sapiens, UniProt P06401); test: TR-FRET SRC1-4 coactivator displacement from progesterone-PR complex; assay type: biochemical; conditions: AR vs PR
T1 sequence (P06401 679-933 limits assumed): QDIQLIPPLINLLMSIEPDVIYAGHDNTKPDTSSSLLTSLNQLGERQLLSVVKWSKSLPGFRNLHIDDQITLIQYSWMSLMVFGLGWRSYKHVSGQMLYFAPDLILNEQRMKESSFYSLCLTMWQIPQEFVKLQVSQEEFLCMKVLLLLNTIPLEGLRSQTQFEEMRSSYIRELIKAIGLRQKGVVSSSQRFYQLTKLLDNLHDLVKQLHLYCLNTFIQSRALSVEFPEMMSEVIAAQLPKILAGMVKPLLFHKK
In short: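 TR-FRET coactivator-recruitment assay with LBD and Tb anti-GST antibody. Agonist was set at its EC80 from a prior agonist-mode run: DHT for AR-LBD (test compound 100 μM–45 nM), progesterone for PR (100–1 μM). Buffer had 1% DMSO, 5 mM DTT and 0.01% Triton X-100; incubation was 2–4 h at RT in the dark. […] Two experiments in triplicate.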

LNCaP cells = test: Hormone-dependent cell proliferation in androgen-deprived LNCaP cells; assay type: cell-based, human
In short: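 LNCaP cells were androgen-deprived for 48 h in phenol red-free RPMI with 10% charcoal-stripped FBS. They were seeded at 2 × 10^4 cells/mL in triplicate and treated with test compound ± 0.1 nM DHT (0.1% DMSO final), with a vehicle control. Media and treatments were renewed every second day after two PBS washes. Proliferation was read by AlamarBlue at 5 days. Two independent experiments, SEM n = 6.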

[5] = tested on: PSA secretion (AR signaling) in LNCaP cells; test: Secreted PSA ELISA in LNCaP cells; assay type: cell-based, human
In short: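 Media were renewed every second day, and supernatants collected at day 5 for human PSA sandwich ELISA: sample 2 h at RT, HRP-conjugate antibody 2 h at RT, TMB 30 min, then 2 N H2SO4 stop. OD 450 minus 540 nm was interpolated from a standard curve. Two experiments, SEM n = 4.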

SMILES	cell viability (PC-3 cells)	viability at 24 h, 50 µM (Cell viability [1]) [%]	viability at 24 h, 50 µM (Cell viability [2]) [%]	viability at 24 h, 50 µM (Cell viability [3]) [%]	binding selectivity for AR over PR [4]	tolerability in LNCaP cells (LNCaP cells; 5 days of treatment at 10 and 20 μM)	effect on DHT-treated cell count (LNCaP cells; 5 days, 10 and 20 μM, 0.1 nM DHT)	effect on CPA partial agonist activity (secreted PSA) ([5]; 10 μM, androgen-deprived LNCaP)	effect on DHT-induced PSA secretion ([5]; LNCaP, ELISA)	agonist activity (PSA without hormone stimulation) ([5]; androgen-deprived LNCaP, tested concentrations)
CC(=O)O[C@]1(C(C)=O)CC[C@H]2[C@@H]3C=C(Cl)C4=CC(=O)[C@@H]5C[C@@H]5[C@]4(C)[C@H]3CC[C@@]21C [CPA, cyproterone acetate, reference compound]	minor effect									
O=C(N/N=C/c1cc(Br)ccc1O)c1cc2ccccc2cc1O [Compound 4]		50 to 60	50 to 60	50 to 60	approximately 2 fold					
COc1cc(/C=N/NC(=O)c2cc3c(ccc4ccccc43)o2)cc(OC)c1O [Compound 5]					comparable affinity	well-tolerated	specific reduction in DHT-treated cell count	antagonize CPA partial agonist activity	reduce DHT-induced PSA secretion in a dose–response fashion	no detectable agonist or partial agonist activity
